Results from ChEMBL document CHEMBL5357047, “The development of thymol-isatin hybrids as broad-spectrum antibacterial agents with potent anti-MRSA activity” (RSC Med Chem, 2024).
Converted amounts (≈) assume the structure as drawn. The source made the active and inactive calls. The rule behind the calls is not given here.

Tests used:
[1] = tested on: Staphylococcus aureus; assay: Antibacterial activity against Staphylococcus aureus MTCC 740 assessed as inhibition of bacterial growth at 50 uM measured after 48 hrs by agar well diffusion method; format: functional; conditions: read-out: IZ
[2] = molecular target: T1, 4,4'-diapophytoene synthase (Staphylococcus aureus) (UniProt A9JQL9); assay: Inhibition of CrtM in Methicillin-resistant Staphylococcus aureus assessed as inhibition of staphyloxanthin production by measuring reduction in 4,4'-diapophytoene level at 1/4XMIC measured after 24 hrs by spectroscopic analysis
T1 sequence (whole entry): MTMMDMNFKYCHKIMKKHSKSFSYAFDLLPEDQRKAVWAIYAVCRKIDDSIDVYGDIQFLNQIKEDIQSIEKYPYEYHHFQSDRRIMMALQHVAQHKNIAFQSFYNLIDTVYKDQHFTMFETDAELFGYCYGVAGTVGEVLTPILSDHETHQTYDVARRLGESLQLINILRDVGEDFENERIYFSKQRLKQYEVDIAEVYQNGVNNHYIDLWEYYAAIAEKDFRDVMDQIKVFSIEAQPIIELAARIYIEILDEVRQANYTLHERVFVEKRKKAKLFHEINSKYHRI
How it was run: (§1)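 Cells pelleted, PBS-washed, extracted overnight in methanol at 37 °C. Supernatant absorbance read at 462 nm (staphyloxanthin), 286 nm (4,4′-diapophytoene), 435 nm (4,4′-diaponeurosporene) or 455 nm (4,4′-diaponeurosporenic acid). % inhibition = (control − treated)/control × 100.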

[3] = tested on: Enterococcus faecalis; assay: Antibacterial activity against Enterococcus faecalis MTCC 439 assessed as inhibition of bacterial growth at 50 uM measured after 48 hrs by agar well diffusion method; format: functional; conditions: read-out: IZ
[4] = tested on: Staphylococcus aureus; assay: Anti-biofilm activity against Methicillin-resistant Staphylococcus aureus assessed as reduction in integrated density of biofilms at 1/2 to 2XMIC measured after 48 hrs by Syto-9 staining based fluorescence microscopy; format: functional, organism-based
How it was run: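 After PBS washes, stained with SYTO-9 ([…]) 15 min at 25 °C and imaged by fluorescence microscopy (excitation 480 nm). Integrated density quantified from images. Triplicate, mean ± SD.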

[5] = tested on: Staphylococcus aureus; assay: Anti-biofilm activity against Methicillin-resistant Staphylococcus aureus assessed as biofilm volume/area at 2XMIC measured after 48 hrs by crystal violet staining based phase contrast microscopy (reference value: 18.37 +/-1.14 um3/um2); format: functional
[6] = molecular target: T1, 4,4'-diapophytoene synthase (Staphylococcus aureus); assay: Inhibition of CrtM in Methicillin-resistant Staphylococcus aureus assessed as inhibition of staphyloxanthin production at 1/4 to 1/16XMIC measured after 48 hrs
[7] = tested on: Staphylococcus aureus; assay: Anti-biofilm activity against Methicillin-resistant Staphylococcus aureus assessed as biofilm volume/area at 1/2XMIC measured after 48 hrs by crystal violet staining based phase contrast microscopy (reference value: 18.37 +/-1.14 um3/um2); format: functional
[8] = tested on: Staphylococcus aureus; assay: Antibacterial activity against Staphylococcus aureus MTCC 740 assessed as inhibition of bacterial growth measured after 48 hrs by broth microdilution method; format: functional
[9] = tested on: Staphylococcus aureus; assay: Antibacterial activity against Methicillin-resistant Staphylococcus aureus infected in Galleria mellonella assessed as larva's survial rate at 2.5 mg/kg measured after 24 to 48 hrs; format: functional; conditions: time 24-48 hrs
How it was run: (§2)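 Galleria mellonella larvae (0.2–0.4 g, 10 per group) injected in the last proleg with MRSA at 5 × 10^8 ± 0.2 cells per larva, then given 2.5, 5 or 10 mg kg−1. Controls: untreated, PBS, and PBS + 2% DMSO vehicle. Held at 37 °C and checked every 12 h; larvae that were black and unresponsive counted dead. Bacterial burden by CFU at 0, 24 and 48 h.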

[10] = tested on: Staphylococcus aureus; assay: Bacteriostatic activity against Methicillin-resistant Staphylococcus aureus assessed as reduction in colony formation units at 1/2XMIC measured after 48 hrs by time-kill assay; format: functional, organism-based
How it was run: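 Samples taken at 1, 2, 4, 8, 12, 24 and 48 h, diluted in 0.9% saline and plated on Mueller Hinton agar (48 h, 37 °C). CFU counted and log10 CFU mL−1 plotted against time. Triplicate.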

[11] = molecular target: T1, 4,4'-diapophytoene synthase (Staphylococcus aureus); assay: Inhibition of CrtM in Methicillin-resistant Staphylococcus aureus assessed as inhibition of staphyloxanthin production by measuring reduction in 4,4'-diaponeurosporene level at 1/4XMIC measured after 24 hrs by spectroscopic analysis; how it was run: as §1
[12] = Toxicity against Galleria mellonella assessed as survival rate of larva at 20 mg/kg measured every 12 hrs for 120 hrs; format: organism-based; conditions: in vivo
How it was run: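 Uninfected Galleria mellonella larvae (0.2–0.4 g, 10 per group) given 20 mg kg−1. Controls: untreated, PBS, and PBS + 2% DMSO vehicle. Held at 37 °C and monitored every 12 h for 120 h; larvae that were black and unresponsive counted dead. Percentage survival plotted.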

[13] = tested on: Staphylococcus epidermidis; assay: Antibacterial activity against Staphylococcus epidermidis MTCC 435 assessed as inhibition of bacterial growth at 50 uM measured after 48 hrs by agar well diffusion method; format: functional; conditions: read-out: IZ
[14] = tested on: Acinetobacter baumannii; assay: Antibacterial activity against clinically isolated Acinetobacter baumannii RBRJ027 assessed as inhibition of bacterial growth at 50 uM measured after 48 hrs by agar well diffusion method; format: functional; conditions: read-out: IZ
[15] = tested on: Staphylococcus aureus; assay: Anti-biofilm activity against Methicillin-resistant Staphylococcus aureus assessed as biofilm substrate coverage at 1XMIC measured after 48 hrs by crystal violet staining based phase contrast microscopy (reference value: 81.43+/-3.57%); format: functional
[16] = tested on: Pseudomonas aeruginosa; assay: Antibacterial activity against Pseudomonas aeruginosa MTCC 424 assessed as inhibition of bacterial growth at 50 uM measured after 48 hrs by agar well diffusion method; format: functional; conditions: read-out: IZ
[17] = tested on: Staphylococcus aureus; assay: Antibacterial activity against clinically isolated Staphylococcus aureus RBRJ010 assessed as inhibition of bacterial growth measured after 48 hrs by broth microdilution method; format: functional
[18] = tested on: Staphylococcus aureus; assay: Anti-biofilm activity against Methicillin-resistant Staphylococcus aureus assessed as reduction in biofilm formation at 2XMIC measured after 48 hrs by crystal violet staining based analysis; format: functional
How it was run: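 Non-adherent cells washed off with water, stained with 0.5% crystal violet 30 min at 25 °C, dye eluted with 95% ethanol, OD 545 nm. Reported as % reduction versus untreated control. Triplicate.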

[19] = tested on: Staphylococcus aureus; assay: Antibacterial activity against clinically isolated Methicillin-resistant Staphylococcus aureus assessed as inhibition of bacterial growth at 50 uM measured after 48 hrs by agar well diffusion method; format: functional; conditions: read-out: IZ
[20] = tested on: Enterobacter cloacae; assay: Antibacterial activity against clinically isolated Enterobacter cloacae RBRJ017 assessed as inhibition of bacterial growth at 50 uM measured after 48 hrs by agar well diffusion method; format: functional; conditions: read-out: IZ
[21] = molecular target: T1, 4,4'-diapophytoene synthase (Staphylococcus aureus); assay: Inhibition of CrtM in Methicillin-resistant Staphylococcus aureus assessed as reduction in staphyloxanthin level at 1/4XMIC measured after 24 hrs by spectroscopic analysis; how it was run: as §1
[22] = Toxicity against Galleria mellonella assessed as metabolic activity of larva at 20 mg/kg measured every 12 hrs for 120 hrs; format: organism-based; conditions: in vivo
How it was run: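 Uninfected Galleria mellonella larvae (0.2–0.4 g, ten per group) given 20 mg kg−1 compound, alongside untreated, PBS and PBS + 2% DMSO vehicle controls; held at 37 °C and checked every 12 h for 120 h. Larvae that turned black and gave no response to stimulus counted dead; percentage survival recorded.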

[23] = tested on: Staphylococcus aureus; assay: Antibacterial activity against Methicillin-resistant Staphylococcus aureus infected in Galleria mellonella assessed as larva's survival rate at 5 to 10 mg/kg measured after 24 to 48 hrs; format: functional; conditions: dose 5-10 mg/kg, time 24-48 hrs; how it was run: as §2

Cc1ccc(C(C)C)c(OCc2cn(CCCN3C(=O)C(=O)c4ccccc43)nn2)c1
zone of inhibition at 50 µM [1]: 28.6 mm | inhibition [2]: 86% | zone of inhibition at 50 µM [3]: 18.5 mm | Activity [4]: Active | Activity [5]: 0.69 um3/um2 | inhibition [6]: Dose-Dependent Effect | Activity [7]: 3.48 um3/um2 | MIC [8]: 1.9 µM (≈ 0.795 µg/mL) | Activity [9]: 80% | Activity [10]: Active | inhibition [11]: 85% | survival at 120 h [12]: 90% | zone of inhibition at 50 µM [13]: 25.5 mm | zone of inhibition at 50 µM [14]: 18.3 mm | Activity [15]: 5.11% | zone of inhibition at 50 µM [16]: 22.3 mm | MIC [17]: 1.9 µM (≈ 0.795 µg/mL) | inhibition (INH) [18]: 96.21% | zone of inhibition at 50 µM [19]: 28.8 mm | zone of inhibition at 50 µM [20]: 19.2 mm | inhibition [21]: 86% | Activity [22]: Non-Toxic | Activity [23]: 90%
